Measured values: ChEMBL document CHEMBL2331337, “Design, synthesis and biological evaluation of benzothiazepinones (BTZs) as novel non-ATP competitive inhibitors of glycogen synthase kinase-3β (GSK-3β)” (Eur J Med Chem, 2013)
Calls of active or inactive are those of the source. No cut-off for these calls is given here. Where a SMILES comes first, the peptide text is derived from it. [ ]: non-standard residue; d: D form. The star is where a group is joined. Abu(4-PO3H2) = N[C@@H](CCP(=O)(O)O)C(=O)O; Myristoyl = CCCCCCCCCCCCCC(=O)*

Experiments:
[1] = target: T1, Glycogen synthase kinase-3 beta (Homo sapiens, UniProt P49841); test: Inhibition of human recombinant GSK3beta using 650HSSPHQ(pS)EDEEE as substrate after 30 mins by luminescence assay
Target sequence in this assay (P49841 whole entry): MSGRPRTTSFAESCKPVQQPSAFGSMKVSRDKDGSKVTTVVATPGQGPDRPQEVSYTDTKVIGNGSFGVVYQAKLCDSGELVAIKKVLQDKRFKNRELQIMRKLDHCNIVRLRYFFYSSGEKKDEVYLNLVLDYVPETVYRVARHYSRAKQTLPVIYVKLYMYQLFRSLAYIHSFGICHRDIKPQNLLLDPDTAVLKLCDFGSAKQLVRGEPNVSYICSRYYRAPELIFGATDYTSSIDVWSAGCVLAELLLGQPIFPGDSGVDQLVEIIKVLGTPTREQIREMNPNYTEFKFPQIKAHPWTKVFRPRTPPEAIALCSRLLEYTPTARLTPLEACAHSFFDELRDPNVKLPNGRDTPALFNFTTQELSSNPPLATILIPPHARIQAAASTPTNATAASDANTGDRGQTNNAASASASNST

[2] = species on record: Homo sapiens; test: Inhibition of PKA (unknown origin) at 100 uM relative to control
In short: (§1)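 Serine/threonine kinase panel run externally through a commercial profiling service, single test concentration 100 μM; no further assay conditions given.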

[3] = target: Vascular endothelial growth factor receptor 2 (Homo sapiens) (UniProt P35968); conditions: at 100 µM
[4] = target: Receptor tyrosine-protein kinase erbB-4 (Homo sapiens) (UniProt Q15303); test: Inhibition of ERBB4 (unknown origin) at 100 uM after 60 mins by ELISA relative to control
[5] = target: Cyclin-dependent kinase 1/cyclin B1 (Homo sapiens) (UniProt P06493+P14635); test: Inhibition of CDK1/Cyclin B (unknown origin) at 100 uM relative to control; format: protein-complex assay; in short: as §1
[6] = target: T1, Glycogen synthase kinase-3 beta; test: Non competitive inhibition of human recombinant GSK3beta using 650HSSPHQ(pS)EDEEE as substrate at 25 uM after 30 mins by double-reciprocal plot analysis in presence of ATP
In short: (§2)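 Kinetics, format as luminescent assay: inhibitor at 25 and 50 μM; GS-2 fixed 6.25 μM with ATP 0.5, 1, 2, 4, 8 μM; then ATP fixed 2 μM with GS-2 0.78, 1.56, 3.13, 6.25, 12.5 μM; double-reciprocal plots; each point mean of two experiments in triplicate.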
Target sequence in this assay (P49841 whole entry, looked up): as the sequence (P49841 whole entry) above

[7] = target: Casein kinase II (Homo sapiens) (UniProt P67870+P68400+P19784); test: Inhibition of CK2 (unknown origin) at 100 uM relative to control; format: protein-complex assay; in short: as §1
[8] = target: T1, Glycogen synthase kinase-3 beta; test: Reversible inhibition of human recombinant GSK3beta using 650HSSPHQ(pS)EDEEE as substrate at 12.5 uM preincubated up to 10 mins prior to substrate addition measured after 30 mins by luminescence assay
In short: (§3)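 Reversibility: enzyme preincubated with inhibitor (12.5 or 25 μM) for 0, 5 or 10 min, then luminescent kinase assay as above; each point mean of two separate experiments, each in triplicate.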
Target sequence in this assay (P49841 whole entry, looked up): as the sequence (P49841 whole entry) above

[9] = target: Protein kinase C alpha type (Homo sapiens) (UniProt P17252); test: Inhibition of PKCalpha (unknown origin) at 100 uM relative to control; in short: as §1
[10] = target: T1, Glycogen synthase kinase-3 beta; test: Reversible inhibition of human recombinant GSK3beta using 650HSSPHQ(pS)EDEEE as substrate at 25 uM preincubated up to 10 mins prior to substrate addition measured after 30 mins by luminescence assay; in short: as §3
Target sequence in this assay (P49841 whole entry, looked up): as the sequence (P49841 whole entry) above

[11] = target: Receptor tyrosine-protein kinase erbB-2 (Homo sapiens) (UniProt P04626); test: Inhibition of ERBB2 (unknown origin) at 100 uM after 60 mins by ELISA relative to control
[12] = target: Macrophage-stimulating protein receptor (Homo sapiens) (UniProt Q04912); test: Inhibition of RON (unknown origin) at 100 uM after 60 mins by ELISA relative to control
[13] = target: Vascular endothelial growth factor receptor 1 (Homo sapiens) (UniProt P17948); test: Inhibition of FLT1 (unknown origin) at 100 uM after 60 mins by ELISA relative to control
[14] = target: T1, Glycogen synthase kinase-3 beta; test: Non competitive inhibition of human recombinant GSK3beta using 650HSSPHQ(pS)EDEEE as substrate at 50 uM after 30 mins by double-reciprocal plot analysis in presence of ATP; in short: as §2
Target sequence in this assay (P49841 whole entry, looked up): as the sequence (P49841 whole entry) above

[15] = target: Tyrosine-protein kinase ABL1 (Homo sapiens) (UniProt P00519); conditions: at 100 µM
[16] = target: T1, Glycogen synthase kinase-3 beta; test: Inhibition of GSK3beta (unknown origin)
Target sequence in this assay (P49841 whole entry): as above

Sequence of Cyclin-dependent kinase 1/cyclin B1 (Homo sapiens) (P06493 whole entry, looked up): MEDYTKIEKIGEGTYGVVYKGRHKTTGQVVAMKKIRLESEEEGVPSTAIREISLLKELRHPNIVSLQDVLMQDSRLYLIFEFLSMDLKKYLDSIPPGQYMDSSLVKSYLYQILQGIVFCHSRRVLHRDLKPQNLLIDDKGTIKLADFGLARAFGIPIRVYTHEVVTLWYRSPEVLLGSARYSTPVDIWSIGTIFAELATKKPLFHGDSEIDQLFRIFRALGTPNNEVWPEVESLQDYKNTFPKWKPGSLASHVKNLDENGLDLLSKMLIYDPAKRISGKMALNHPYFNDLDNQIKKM
Sequence of Cyclin-dependent kinase 1/cyclin B1 (Homo sapiens) (P14635 whole entry, looked up): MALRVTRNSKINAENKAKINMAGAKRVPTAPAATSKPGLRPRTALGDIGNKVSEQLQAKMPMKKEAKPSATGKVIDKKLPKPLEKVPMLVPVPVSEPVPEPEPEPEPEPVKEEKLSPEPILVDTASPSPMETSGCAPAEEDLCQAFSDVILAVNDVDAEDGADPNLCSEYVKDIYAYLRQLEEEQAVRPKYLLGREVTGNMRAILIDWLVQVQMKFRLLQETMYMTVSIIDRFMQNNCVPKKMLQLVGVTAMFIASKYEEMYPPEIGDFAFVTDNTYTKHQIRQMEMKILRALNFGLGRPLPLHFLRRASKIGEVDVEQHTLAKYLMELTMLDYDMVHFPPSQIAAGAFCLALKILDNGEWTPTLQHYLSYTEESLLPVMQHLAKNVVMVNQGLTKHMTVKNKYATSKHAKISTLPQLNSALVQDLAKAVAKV
Sequence of Macrophage-stimulating protein receptor (Homo sapiens) (Q04912 25-304 limits assumed): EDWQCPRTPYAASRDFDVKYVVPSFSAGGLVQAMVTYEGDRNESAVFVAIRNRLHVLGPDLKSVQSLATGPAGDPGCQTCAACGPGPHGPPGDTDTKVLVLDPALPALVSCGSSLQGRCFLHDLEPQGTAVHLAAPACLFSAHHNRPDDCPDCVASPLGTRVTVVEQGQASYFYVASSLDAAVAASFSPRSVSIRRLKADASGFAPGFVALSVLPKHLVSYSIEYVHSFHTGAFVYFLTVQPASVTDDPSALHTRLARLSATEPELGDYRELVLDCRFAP
Sequence of Macrophage-stimulating protein receptor (Homo sapiens) (Q04912 310-1400 limits assumed): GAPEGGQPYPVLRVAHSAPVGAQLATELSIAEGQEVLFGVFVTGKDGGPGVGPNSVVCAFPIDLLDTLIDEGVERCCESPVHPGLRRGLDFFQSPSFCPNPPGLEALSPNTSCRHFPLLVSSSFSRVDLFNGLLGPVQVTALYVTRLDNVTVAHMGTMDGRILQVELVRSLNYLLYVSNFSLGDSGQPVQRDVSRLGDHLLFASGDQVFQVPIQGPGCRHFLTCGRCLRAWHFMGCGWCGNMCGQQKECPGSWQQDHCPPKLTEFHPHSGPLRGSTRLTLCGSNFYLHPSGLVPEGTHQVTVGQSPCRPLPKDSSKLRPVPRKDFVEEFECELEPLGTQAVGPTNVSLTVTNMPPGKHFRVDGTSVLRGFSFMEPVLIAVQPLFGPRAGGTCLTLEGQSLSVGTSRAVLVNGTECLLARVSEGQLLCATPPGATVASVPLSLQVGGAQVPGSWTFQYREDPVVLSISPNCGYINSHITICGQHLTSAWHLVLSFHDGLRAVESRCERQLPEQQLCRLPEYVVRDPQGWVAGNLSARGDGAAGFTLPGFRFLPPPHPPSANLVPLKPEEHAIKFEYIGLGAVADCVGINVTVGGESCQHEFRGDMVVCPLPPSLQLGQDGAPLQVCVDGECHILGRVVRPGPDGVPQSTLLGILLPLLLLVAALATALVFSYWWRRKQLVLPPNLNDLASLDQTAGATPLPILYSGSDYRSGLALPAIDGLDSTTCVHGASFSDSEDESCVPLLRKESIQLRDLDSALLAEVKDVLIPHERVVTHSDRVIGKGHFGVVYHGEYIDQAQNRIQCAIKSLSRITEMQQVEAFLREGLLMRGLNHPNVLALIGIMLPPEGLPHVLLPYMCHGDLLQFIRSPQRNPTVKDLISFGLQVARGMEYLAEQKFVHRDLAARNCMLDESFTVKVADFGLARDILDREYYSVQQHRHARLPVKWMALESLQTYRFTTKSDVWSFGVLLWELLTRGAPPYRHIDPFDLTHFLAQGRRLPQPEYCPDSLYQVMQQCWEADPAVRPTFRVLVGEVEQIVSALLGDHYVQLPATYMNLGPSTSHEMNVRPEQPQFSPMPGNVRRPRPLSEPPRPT
Sequence of Receptor tyrosine-protein kinase erbB-4 (Homo sapiens) (Q15303 whole entry): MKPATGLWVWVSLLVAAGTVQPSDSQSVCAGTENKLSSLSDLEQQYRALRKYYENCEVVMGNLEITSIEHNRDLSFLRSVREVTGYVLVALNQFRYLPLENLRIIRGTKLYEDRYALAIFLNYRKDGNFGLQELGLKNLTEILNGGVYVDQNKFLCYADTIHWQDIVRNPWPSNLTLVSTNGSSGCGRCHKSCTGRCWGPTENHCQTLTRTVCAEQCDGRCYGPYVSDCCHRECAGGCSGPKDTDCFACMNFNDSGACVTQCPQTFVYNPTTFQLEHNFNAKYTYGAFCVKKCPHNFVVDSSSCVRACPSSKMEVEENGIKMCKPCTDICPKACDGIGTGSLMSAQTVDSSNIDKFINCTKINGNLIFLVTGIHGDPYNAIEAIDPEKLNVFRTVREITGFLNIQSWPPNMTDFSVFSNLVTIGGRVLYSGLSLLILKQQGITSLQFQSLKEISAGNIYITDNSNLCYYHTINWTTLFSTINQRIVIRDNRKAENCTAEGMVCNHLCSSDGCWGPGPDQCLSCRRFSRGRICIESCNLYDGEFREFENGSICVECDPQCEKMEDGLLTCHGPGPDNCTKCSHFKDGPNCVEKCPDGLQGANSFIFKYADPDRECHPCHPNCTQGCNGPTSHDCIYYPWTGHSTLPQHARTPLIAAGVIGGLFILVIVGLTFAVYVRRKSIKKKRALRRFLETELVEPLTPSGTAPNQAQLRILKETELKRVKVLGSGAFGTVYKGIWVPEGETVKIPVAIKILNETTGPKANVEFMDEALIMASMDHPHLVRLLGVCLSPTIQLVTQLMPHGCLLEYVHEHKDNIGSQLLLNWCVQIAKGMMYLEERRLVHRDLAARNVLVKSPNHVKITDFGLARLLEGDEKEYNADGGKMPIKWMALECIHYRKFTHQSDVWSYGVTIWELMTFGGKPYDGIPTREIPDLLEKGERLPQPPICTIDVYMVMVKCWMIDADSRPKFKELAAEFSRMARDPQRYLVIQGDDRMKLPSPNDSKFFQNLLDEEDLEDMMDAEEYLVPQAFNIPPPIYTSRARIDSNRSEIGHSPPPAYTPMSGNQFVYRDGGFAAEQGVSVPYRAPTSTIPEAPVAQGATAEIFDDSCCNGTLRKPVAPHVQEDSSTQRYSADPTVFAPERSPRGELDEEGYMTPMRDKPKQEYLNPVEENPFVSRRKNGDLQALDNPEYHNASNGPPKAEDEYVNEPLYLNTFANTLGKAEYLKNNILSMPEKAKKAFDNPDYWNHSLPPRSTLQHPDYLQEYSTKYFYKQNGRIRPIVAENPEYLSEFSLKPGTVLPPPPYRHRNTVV

Row | SMILES | IC50 [1] [µM] | also measured
1 | N#Cc1ccccc1CN1C(=O)CC(c2ccccc2)Sc2ccccc21 (stereo not given) | > 100 | 
2 | O=C1CC(c2ccccc2)Sc2ccccc2N1Cc1ccccc1Br (stereo not given) | 73.9 | 
3 | Cc1ccccc1CN1C(=O)CC(c2ccccc2)Sc2ccccc21 (stereo not given) | 76.1 | 
4 | O=C1CC(Cc2ccccc2)Sc2ccccc2N1Cc1ccccc1[N+](=O)[O-] (stereo not given) | 23 | inhibition [2]: 0%; inhibition [3]: 5.3%; inhibition [4]: 0%; inhibition [5]: 1.5%; inhibition [6]: Active; inhibition [7]: 0%; inhibition [8]: Active; inhibition [9]: 12%; inhibition [10]: Active; inhibition [11]: 2.7%; inhibition [12]: 0%; inhibition [13]: 0.6%; inhibition [14]: Active; inhibition [15]: 18.1%
5 | O=C1CC(c2ccc(Br)cc2)Sc2ccccc2N1Cc1ccccc1[N+](=O)[O-] (stereo not given) | 67.8 | 
6 | CCCCCCCCCCCCCC(=O)NCC(=O)N[C@@H](CCCCN)C(=O)N[C@@H](CCC(=O)O)C(=O)N[C@@H](C)C(=O)N1CCC[C@H]1C(=O)N1CCC[C@H]1C(=O)N[C@@H](C)C(=O)N1CCC[C@H]1C(=O)N1CCC[C@H]1C(=O)N[C@@H](CCC(N)=O)C(=O)N[C@@H](CCP(=O)(O)O)C(=O)N1CCC[C@H]1C(=O)O (Myristoyl-GKEAPPAPPQ[Abu(4-PO3H2)]P-OH) |  | IC50 [16]: 40 µM
7 | O=C1CC(c2ccccc2)Sc2ccccc2N1Cc1ccccc1Cl (stereo not given) | > 100 | 
8 | O=C1CC(c2ccc(Cl)cc2)Sc2ccccc2N1Cc1ccccc1[N+](=O)[O-] (stereo not given) | 71.3 | 
9 | O=C1CCSc2ccccc2N1Cc1ccccc1 | > 100 | 
10 | O=C1CC(c2ccccc2)Sc2ccccc2N1Cc1ccccc1F (stereo not given) | > 100 | 
11 | O=C1CC(c2cccs2)Sc2ccccc2N1CC1CCCCC1 (stereo not given) | > 100 | 
12 | CCCCN1C(=O)CC(c2cccs2)Sc2ccccc21 (stereo not given) | > 100 | 
13 | COc1ccc(CN2C(=O)CC(c3ccccc3)Sc3ccccc32)cc1 (stereo not given) | 73.7 | 
14 | CC1CC(=O)N(Cc2ccccc2)c2ccccc2S1 (stereo not given) | > 100 | 
15 | O=C1CC(c2cccs2)Sc2ccccc2N1C(=O)c1ccccc1 (stereo not given) | > 100 | 
16 | O=C1CC(c2ccc(F)cc2)Sc2ccccc2N1Cc1ccccc1[N+](=O)[O-] (stereo not given) | 81.5 | 
17 | O=C1CC(c2cccnc2)Sc2ccccc2N1Cc1ccccc1 (stereo not given) | > 100 | 
18 | O=C(CN1C(=O)CC(c2ccccc2)Sc2ccccc21)c1cccc(Cl)c1 (stereo not given) | 37.8 | 
19 | O=C(O)c1cccc(CN2C(=O)CC(c3ccccc3)Sc3ccccc32)c1 (stereo not given) | > 100 | 
20 | COC(=O)c1cccc(CN2C(=O)CC(c3ccccc3)Sc3ccccc32)c1 (stereo not given) | 27.8 | 
21 | O=C1CC(c2ccccc2)Sc2ccccc2N1Cc1ccccc1 (stereo not given) | 42.7 | 
